Measured values collected from several papers.
Compare with care: the assays were run in different laboratories.
Matrix: Caco-2

Compound	conditions	Papp A→B
Cn1c(S)nc2c1c(=O)n(Cc1ccccc1)c(=O)n2C	10 µM, 2 h	10 ×10⁻⁶ cm/s
COCCc1ccc(OCC(O)CNC(C)C)cc1 (stereo not shown)	pH 6.5	13.3 ×10⁻⁶ cm/s
CC(C)c1cccc2c(-c3ccccc3)cc(-c3ccc(-c4ccc(C(=O)O)cc4)[nH]3)nc12		1.61 ×10⁻⁶ cm/s
CC(C)(C)NCC(O)COc1cccc2c1CC(O)C(O)C2 (stereo not shown)		0.0514 ×10⁻⁶ cm/s
O=C(O)COc1cccc(Oc2ccc(-c3noc(-c4ccc(O)cc4)n3)cc2)c1	2 h, pH 7.4	5.3 ×10⁻⁶ cm/s
Cc1ncsc1-c1ccc(CNC(=O)[C@@H]2C[C@@H](O)CN2C(=O)[C@@H](NC(=O)C2(F)CC2)C(C)(C)C)c(OCCOCCOCCN2CCN(c3cc(-c4ccccc4O)nnc3N)CC2)c1	2 h, pH 7.2	0.11 ×10⁻⁶ cm/s
Nc1nc2c(ncn2COCCO)c(=O)[nH]1	10 µM, 2 h, pH 7.4	0.0803 ×10⁻⁶ cm/s
CNC(=C[N+](=O)[O-])NCCSCc1ccc(CN(C)C)o1		0.4 ×10⁻⁶ cm/s
COc1cc(Cl)c(C(=O)N[C@@H](CN[C@H]2CC[C@@H](N)CC2)Cc2ccc(C#N)cc2)cc1-c1ccc(CN[C@H](C)c2ccc(C)cc2)o1	2 µM, 2 h, pH 7.2	3.9 ×10⁻⁶ cm/s
O=C(COCc1cccnc1)C12CC3CC(CC(C3)C1)C2	20 µM	6.3 ×10⁻⁶ cm/s
CO[C@@H](C[C@H]1C(C)=CC[C@@H]2[C@]3(C)C[C@H](O[C@@H]4O[C@@H](C)[C@H](OC(=O)c5cccc(O)c5)[C@@H](O[C@@H]5O[C@H](CO)[C@@H](O)[C@H](O)[C@H]5NC(C)=O)[C@H]4O)[C@@H](O)C(C)(C)[C@H]3CC[C@]21C)[C@H](N)C(=O)O.O=C(O)C(F)(F)F	5 µM, 1 h	0.01 ×10⁻⁶ cm/s
CC#Cc1cncc(-c2ccc3c(c2)[C@@]2(N=C(C)C(N)=N2)[C@]2(CC[C@H](OC)CC2)C3)c1		34.8 ×10⁻⁶ cm/s
COc1cc(F)ccc1-c1ncnc(Nc2cccc(CS(N)(=O)=O)c2)n1	2 µM, 2 h, pH 7.2	2.2 ×10⁻⁶ cm/s
C=CC(=O)Nc1cc(Nc2nccc(-c3cn(C)c4ccccc34)n2)c(OC)cc1N(C)CCN(C)C	pH 6.5	12.5 ×10⁻⁶ cm/s
CCn1c(=O)c2c(nc(S)n2C)n(C)c1=O	10 µM, 2 h	2.7 ×10⁻⁶ cm/s
C[C@H]1O[C@@H](O[C@H]2[C@@H](O)C[C@H](O[C@H]3[C@@H](O)C[C@H](O[C@H]4CC[C@@]5(C)[C@H](CC[C@@H]6[C@@H]5C[C@@H](O)[C@]5(C)[C@@H](C7=CC(=O)OC7)CC[C@]65O)C4)O[C@@H]3C)O[C@@H]2C)C[C@H](O)[C@@H]1O	5 µM, 1 h	1.3 ×10⁻⁶ cm/s
